SENP6 block: SENP6 protease inhibitors, primary screen, biochemical, luminescence, uHTS; Recombinant SENP6 catalytic domain, aminoluciferin luminescence; Sentrin-specific protease 6 (Homo sapiens), Q9GZR1; AID 2599, 2010; inhibition, % at 10 µM; 330,000 tested, 1.8% active;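 active = inhibition above about 50% at the single tested dose, limit read from the data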
SENP8 block-1: SENP8 protease inhibitors, primary screen, biochemical, luminescence; Sentrin-specific protease 8 (Homo sapiens), Q96LD8; purified SENP8, Z-RLRGG-aminoluciferin cleavage; inhibition, % at 10 µM; 330,000 tested, 1.2% active; in the data active = inhibition above about 50%
SENP8 block-2: human SENP8 protease inhibitors, primary screen, biochemical, fluorescence, Nedd8 protein substrate, uHTS | Sentrin-specific protease 8 (Homo sapiens), Q96LD8 | recombinant SENP8 | inhibition, % at 20 µM | 360,000 tested, 0.64% active; in the data active = inhibition mostly above about 40%, no sharp cut-off; inactive = mostly below about 27%
SENP7 block: SENP7 protease inhibitors, primary screen, biochemical, luminescence, uHTS; AID 434973, 2010; 330,000 tested, 1.5% active; recombinant SENP7, Z-RLRGG-aminoluciferin luminescence, 40 min; inhibition, % at 5 µM; Sentrin-specific protease 7 (Homo sapiens), Q9BQF6;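 active = inhibition above about 50% at the single test dose, limit read from the data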
SENP1 FRET inh: human SENP1 catalytic domain inhibitors, primary screen, biochemical, FRET, uHTS. AID 624204, 2012. inhibition, % at 10 µM. 360,000 tested, 0.21% active. Sentrin-specific protease 1 (Homo sapiens), Q9P0U3. recombinant SENP1 catalytic domain, CyPet-SUMO1-YPet FRET cleavage;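 active = inhibition at least 30% at 10 µM, raw YFP signal under a set limit, fluorescence ratio 0.5 to 1.5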
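System: Recombinant human SENP1 catalytic domain, His6-tagged | Incubation: Enzyme reaction for 50 min at room temperature, dark | Medium: Tris pH 8 with BME, BSA, NP40 and catalase | Also added: 25 nM SUMO1 FRET substrate | Compound: 10 µM single point, 0.5% DMSO | Measured by: FRET fluorescence in CFP and YFP emission channels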
Apaf-1 inh: inhibitors of human Apaf-1 apoptosome, primary screen, biochemical, DEVD-Rh110 fluorescence, uHTS; 330,000 tested, 0.71% active; reconstituted apoptosome caspase-3 activity; inhibition, % at 20 µM; active = inhibition of at least 40% at 20 µM
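Material: cell-free apoptosome with Apaf-1, procaspase-3 and caspase-9; Buffer or medium: Hepes pH 7.5 with detergent and BSA; Reagent: cytochrome c trigger plus (Z-DEVD)2-Rh110 caspase-3 substrate; Times: compound with Apaf-1, dATP, procaspase-3 30 min, then 50 min reaction, room temperature; Technique: Rh110 fluorescence intensity.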
SENP8 inh conf: human SENP8 protease inhibitors, confirmation, biochemical, Nedd8 protein substrate, single concentration | shares compounds with SENP8 block-2 | purified SENP8, Nedd8-AMC/pro-Nedd8 cleavage fluorescence, 30 min | inhibition, % at 25 µM | 1,400 tested, 15% active | AID 624319, 2012; in the data active = inhibition mostly above about 39%, no sharp cut-off; inactive = mostly below about 34%
A number is an active result; 0 = inactive; - = not tested or not shown. Hits are enriched below; roughly 2.9% of the tested compounds scored in any of these assays.

SMILES | SENP6 block | SENP8 block-1 | SENP8 block-2 | SENP7 block | SENP1 FRET inh | Apaf-1 inh | SENP8 inh conf
Cc1nc2c(OCCOc3ccc(F)cc3)cccn2c1N(C)C(=O)CCC1CCCC1 | - | - | 0 | - | 0 | - | -
O=C(CCc1ccccc1)Nc1ccc(NC(=O)c2ccco2)cc1 | 0 | 0 | 0 | 0 | 0 | 0 | -
CCCc1ccc(C(=O)NNc2ccc(F)cc2)cc1 | 0 | 0 | 47 | 0 | 0 | 0 | 0
O=C(/C=C/c1cccs1)c1ccc([N+](=O)[O-])cc1 | 0 | 0 | 50 | 0 | 0 | 0 | 0
Cc1ccc(-c2cnn3c(N4CCOCC4)cc(C)nc23)cc1 | 0 | 0 | 0 | 0 | 0 | 0 | -
COc1ccccc1Cc1c(-c2ccc(C)cc2)nc2ccc(Br)cn12 | - | - | 0 | - | 0 | - | -
O=C1C2C3C=CC(CC3)C2C(=O)N1/N=C/c1ccc(O)c(O)c1 (stereo unspecified) | 0 | 0 | 0 | 0 | 0 | 0 | -
COc1cc([N+](=O)[O-])cc2sc(NC(C)=O)nc12 | 0 | 0 | 59 | 0 | 0 | 0 | 0
CCN(CC)S(=O)(=O)c1ccc(N/N=C/c2ccccc2OCC(=O)O)c([N+](=O)[O-])c1 | 0 | 0 | 51.1 | 0 | 0 | 0 | 0
CCCCCCN1C=CC=C/C1=C/C=C(C#N)C#N | 0 | 0 | 50 | 0 | 0 | 0 | 0
Cc1[nH]nc(SCC(=O)N2CCCCC2)c1[N+](=O)[O-] | 0 | 0 | 0 | 0 | 0 | 0 | -
Cc1ccoc1C(=O)NCCCNC(=O)c1occc1C | 0 | 0 | 62 | 0 | 0 | 0 | 82
O=C(Nc1nc(-c2ccncc2)cs1)c1ccco1 | 0 | 0 | 0 | 0 | 0 | 0 | -
NC(=O)c1ccc(NC(=O)c2ccc3c(c2)OCO3)cc1 | 0 | 0 | 0 | 0 | 0 | 0 | -
C/C(=C\C(=O)c1ccccc1)Nc1ccc(O)cc1 | 0 | 0 | 84 | 0 | 0 | 0 | 0
COc1ccc(NC(=O)CSc2nc3c(sc4ccccc43)c(=O)n2CCCN2CCCC2)cc1 | 0 | 0 | 0 | 0 | 0 | 0 | -
Cc1cc(C)n(-c2cc(N3CCN(C(=O)c4ccc(C(C)(C)C)cc4)CC3)ccc2[N+](=O)[O-])n1 | 0 | 0 | 45 | 0 | 0 | 0 | 0
COc1ccc(-n2[nH]c(C)cc2=O)cc1 | 0 | 0 | 67.8 | 0 | 0 | 0 | 0
COc1ccc(N2CC(C(=O)N[C@@H](C)C(=O)N[C@H](CO)c3ccccc3)CC2=O)cc1 (stereo partly specified) | 0 | 0 | 53 | 0 | 0 | 0 | 0
CCOc1cc(C(=S)N2CCOCC2)cc(Br)c1OS(=O)(=O)c1ccccc1 | 0 | 0 | 41.6 | 0 | 0 | 0 | 65.7
CC1Oc2ccc(C#N)cc2N(Cc2ccc(F)cc2)C1=O (stereo unspecified) | - | - | 0 | - | 0 | - | -
COC(=O)C1(C(=O)OC)C[C@H](c2cccs2)N(Cc2ccccc2OC)[C@@H]1c1ccc(F)cc1 | - | - | 0 | - | 0 | - | -
O=C(NC(=S)Nc1ccc2c(c1)OCCO2)c1ccccc1F | 0 | 0 | 0 | 0 | 0 | 0 | -
COc1ccc(-c2[nH][nH]c(=O)c2NC(=O)c2ccc(C)cc2)cc1 | - | - | 44.7 | - | 0 | - | 0
CCN1CCN(C(=O)C(C)Nc2cc(Cl)c(OC)cc2OC)CC1 (stereo unspecified) | 0 | 0 | 44 | 0 | 0 | 0 | 0
SMILES | SENP6 block | SENP8 block-1 | SENP8 block-2 | SENP7 block | SENP1 FRET inh | Apaf-1 inh | SENP8 inh conf
CC(C)C(=O)Nc1cccc(NC(=O)c2cc3ccccc3o2)c1 | 0 | 0 | 0 | 0 | 0 | 0 | -
NC(=O)CC(NC(=O)c1ccccc1)c1ccc(NC2CCCC2)c([N+](=O)[O-])c1 (stereo unspecified) | 0 | 0 | 40.7 | 0 | 0 | 0 | 0
CCOC(=O)c1cc(-c2ccc(C)o2)n[nH]1 | 0 | 0 | 0 | 0 | 0 | 0 | -
O=C(CN(C1CCCCC1)S(=O)(=O)c1ccc(F)cc1)NCC1CCCO1 (stereo unspecified) | - | - | 46 | - | 0 | - | 0
COc1ccc2cc(C(=O)Nc3ccccc3)sc(=O)c2c1OC | 0 | 0 | 0 | 0 | 0 | 0 | -
COc1ccc([C@H]2CN(CCc3ccccc3)C(=O)[C@@H]2CC(=O)Nc2ccccc2)cc1 | - | - | 0 | - | 0 | - | -
N#C/C(=C\c1ccc(O)c([N+](=O)[O-])c1)c1nc2ccccc2s1 | - | - | 54.2 | - | 32.2 | - | 42.3
COc1ccc(OCC(=O)NCc2nc(-c3ccccc3)no2)cc1 | - | - | 0 | - | 0 | - | -
C/C(=N\Nc1ccc(S(N)(=O)=O)cc1[N+](=O)[O-])c1ccco1 | 0 | 0 | 48 | 0 | 0 | 0 | 0
COc1cccc(NC(=S)NN=C2CCC(C(C)(C)C)CC2)c1 (stereo unspecified) | 0 | 0 | 47 | 0 | 0 | 0 | 0
CC(C)OC(=O)CSc1nnc(-c2ccccn2)n1-c1ccccc1 | 0 | 0 | 45.0 | 0 | 0 | 0 | 0
CC(C)Nc1ccc(C(CC(N)=O)NC(=O)c2ccccc2)cc1[N+](=O)[O-] (stereo unspecified) | 0 | 0 | 44.1 | 0 | 0 | 0 | 0
CC(=O)Oc1ccc2c(c1)CCC1C2CCC2(C)C(OC(C)=O)CCC12 (stereo unspecified) | - | - | 47 | - | 0 | - | 0
COc1ccc(C(=O)CSc2nnc(C(CO)NC(=O)c3ccc(OC)cc3)n2C)cc1 (stereo unspecified) | 0 | 0 | 73 | 0 | 0 | 0 | 0
C=CCn1c(C)cc(C(=O)CSc2nnc(NC(C)C)s2)c1C | 0 | 0 | 44.0 | 0 | 0 | 0 | 0
CCCCn1nnnc1C(c1cc2ccccc2o1)N1CCCN(C(=O)OC(C)(C)C)CC1 (stereo unspecified) | - | - | 0 | - | 0 | - | -
CCOc1ccc(S(=O)(=O)NCCC(=O)NCC(c2ccco2)N2CCCCC2)cc1 (stereo unspecified) | 0 | 0 | 0 | 0 | 0 | 0 | -
O=C(CCN1C(=O)c2ccccc2S1(=O)=O)NCc1ccccc1 | 0 | 0 | 0 | 0 | 0 | 0 | -
C[n+]1cccc(NC(=O)c2ccccc2)c1 | - | - | 0 | - | 0 | - | -
NS(=O)(=O)c1ccc(N/N=C/c2ccc3c(c2)OCO3)c([N+](=O)[O-])c1 | 0 | 0 | 44 | 0 | 0 | 0 | 0
O=C(CN1CCN(C(=O)C2CCN(C(=O)/C=C/c3ccccc3)CC2)CC1)Nc1ccc(F)cc1 | - | - | 0 | - | 0 | - | -
Cc1cc(NC(=O)CCC(=O)N(Cc2ccco2)C(C(=O)NC2CCCC2)c2ccccc2C)no1 (stereo unspecified) | 0 | 0 | 60 | 0 | 0 | 0 | 0
CC(C)(C)OC(=O)N1CCCN(C(c2ccnc3ccccc23)c2nnnn2-c2ccc3c(c2)OCCO3)CC1 (stereo unspecified) | - | - | 0 | - | 0 | - | -
O=C1c2ccccc2C(=O)c2c(NCc3cccnc3)cccc21 | 0 | 0 | 0 | 0 | 0 | 0 | -
Cc1cc(C(=O)N/N=C/c2ccc([N+](=O)[O-])o2)c(C)o1 | 0 | 0 | 42 | 0 | 0 | 0 | 0
